Assay results taken from PMC2745822 (The Journal of pharmacology and experimental therapeutics, 2008).

How the values were obtained:
[1] = system: panel of 16 GPCRs; test: Millipore GPCR Profiler functional panel; format: cell-based
Procedure, shortened: (§1)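 Outsourced functional screening paradigm covering 16 GPCRs, chosen as family A subtypes among the closest relatives of mAChRs. Test compound was assessed for agonist, antagonist and allosteric potentiator activity by its effect on full concentration-response curves of each receptor's agonist.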

[2] = target: T1, M1 mAChR (Rattus norvegicus, UniProt P08482); test: Calcium mobilization selectivity assay, CHO K1 cells expressing M1; format: cell-based; details: 30 µM compound
T1 sequence (P08482 1-460): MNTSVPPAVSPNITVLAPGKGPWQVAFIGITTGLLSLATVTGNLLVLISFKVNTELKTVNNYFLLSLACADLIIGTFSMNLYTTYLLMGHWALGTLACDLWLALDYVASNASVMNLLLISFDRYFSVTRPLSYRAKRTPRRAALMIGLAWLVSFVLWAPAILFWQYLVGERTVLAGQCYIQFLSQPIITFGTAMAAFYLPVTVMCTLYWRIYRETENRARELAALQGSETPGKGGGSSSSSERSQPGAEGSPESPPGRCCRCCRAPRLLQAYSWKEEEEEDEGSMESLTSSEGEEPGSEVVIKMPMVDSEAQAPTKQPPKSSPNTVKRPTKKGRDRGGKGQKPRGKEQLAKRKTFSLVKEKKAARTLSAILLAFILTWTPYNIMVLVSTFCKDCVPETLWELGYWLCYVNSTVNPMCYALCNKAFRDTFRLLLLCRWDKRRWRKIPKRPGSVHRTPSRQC
Procedure, shortened: (§2)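 CHO K1 cells stably expressing rat M1 or human M3 or M5, coupled through endogenous Gq. Seeded 50,000 cells/well and held overnight in antibiotic-free medium at 37°C/5% CO2. Loaded with 2 µM Fluo-4 AM for 45 min at 37°C in HBSS/20 mM HEPES/2.5 mM probenecid, pH 7.4. […] Three independent experiments.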

[3] = system: GABAA receptors; test: MDS Pharma LeadProfiling Screen, flunitrazepam binding; details: 10 µM
[4] = log P; format: physicochemical
[5] = target: T2, M5 mAChR (Homo sapiens, UniProt P08912); test: Calcium mobilization selectivity assay, CHO K1 cells expressing M5; format: cell-based; details: 30 µM compound
T2 sequence (P08912 1-532): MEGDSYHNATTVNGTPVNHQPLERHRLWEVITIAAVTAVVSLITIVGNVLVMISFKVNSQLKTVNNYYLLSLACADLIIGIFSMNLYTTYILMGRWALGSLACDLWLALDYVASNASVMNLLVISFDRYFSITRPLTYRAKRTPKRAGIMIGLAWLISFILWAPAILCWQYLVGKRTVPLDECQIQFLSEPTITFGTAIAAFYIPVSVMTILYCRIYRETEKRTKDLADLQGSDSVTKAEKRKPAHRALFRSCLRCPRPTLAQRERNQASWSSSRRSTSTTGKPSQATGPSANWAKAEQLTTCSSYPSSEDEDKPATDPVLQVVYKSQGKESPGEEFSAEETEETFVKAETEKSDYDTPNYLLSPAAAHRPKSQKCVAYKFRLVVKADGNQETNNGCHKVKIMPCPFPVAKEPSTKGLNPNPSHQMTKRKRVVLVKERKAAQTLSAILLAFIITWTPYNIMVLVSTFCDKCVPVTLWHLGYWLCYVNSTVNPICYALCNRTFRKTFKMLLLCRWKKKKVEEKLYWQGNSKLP
Procedure, shortened: as §2

[6] = target: serotonin 2B receptor (Homo sapiens, UniProt P41595); test: Millipore GPCR Profiler functional screen, serotonin 2B receptor; format: cell-based; details: full agonist CRC
Chain of serotonin 2B receptor (P41595 whole entry): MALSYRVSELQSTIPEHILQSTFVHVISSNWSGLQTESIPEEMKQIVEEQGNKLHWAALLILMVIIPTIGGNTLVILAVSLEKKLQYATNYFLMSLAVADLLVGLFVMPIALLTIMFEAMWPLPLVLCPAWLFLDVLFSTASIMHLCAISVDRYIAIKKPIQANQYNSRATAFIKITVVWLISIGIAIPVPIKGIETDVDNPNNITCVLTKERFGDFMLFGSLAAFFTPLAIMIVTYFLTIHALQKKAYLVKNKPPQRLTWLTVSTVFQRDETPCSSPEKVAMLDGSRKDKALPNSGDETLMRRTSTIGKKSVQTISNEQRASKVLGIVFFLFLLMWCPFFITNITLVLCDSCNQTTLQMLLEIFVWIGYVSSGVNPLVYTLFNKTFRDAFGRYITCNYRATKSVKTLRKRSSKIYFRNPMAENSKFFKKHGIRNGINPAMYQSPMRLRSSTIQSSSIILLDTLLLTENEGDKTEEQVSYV
Procedure, shortened: as §1

[7] = target: T3, human M4 muscarinic receptor (Homo sapiens, UniProt P08173)
T3 sequence (P08173 1-479): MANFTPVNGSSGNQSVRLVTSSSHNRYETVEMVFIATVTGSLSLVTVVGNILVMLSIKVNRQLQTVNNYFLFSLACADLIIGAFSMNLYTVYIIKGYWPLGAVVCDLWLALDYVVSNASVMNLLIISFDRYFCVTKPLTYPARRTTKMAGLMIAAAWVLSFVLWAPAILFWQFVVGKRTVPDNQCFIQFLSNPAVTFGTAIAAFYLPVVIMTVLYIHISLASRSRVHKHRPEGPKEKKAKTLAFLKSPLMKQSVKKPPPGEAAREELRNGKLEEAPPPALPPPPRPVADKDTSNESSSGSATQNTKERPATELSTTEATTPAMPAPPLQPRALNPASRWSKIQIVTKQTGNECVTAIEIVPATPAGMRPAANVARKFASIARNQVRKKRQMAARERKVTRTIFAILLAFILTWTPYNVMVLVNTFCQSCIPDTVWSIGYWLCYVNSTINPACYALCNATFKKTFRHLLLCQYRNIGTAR

[8] = target: T4, M2 mAChR (Homo sapiens, UniProt P08172); test: Calcium mobilization selectivity assay, CHO K1 cells expressing M2-Gqi5; format: cell-based; details: 30 µM compound
T4 sequence (P08172 1-466): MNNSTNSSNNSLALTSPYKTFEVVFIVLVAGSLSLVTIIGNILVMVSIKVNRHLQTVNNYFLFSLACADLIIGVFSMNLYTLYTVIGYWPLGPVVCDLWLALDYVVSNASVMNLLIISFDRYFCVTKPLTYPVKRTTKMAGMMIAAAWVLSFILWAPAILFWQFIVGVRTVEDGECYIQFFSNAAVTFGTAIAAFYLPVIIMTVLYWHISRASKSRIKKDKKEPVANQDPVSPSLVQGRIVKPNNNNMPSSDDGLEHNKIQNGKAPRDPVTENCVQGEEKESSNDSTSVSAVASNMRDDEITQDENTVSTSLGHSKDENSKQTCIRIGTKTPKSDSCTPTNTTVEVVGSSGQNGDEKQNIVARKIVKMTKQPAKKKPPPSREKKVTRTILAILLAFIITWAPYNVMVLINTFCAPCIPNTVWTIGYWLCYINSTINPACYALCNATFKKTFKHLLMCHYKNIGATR
Procedure, shortened: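 CHO K1 cells stably co-expressing human M2 and chimeric Gqi5, grown with 500 µg/ml hygromycin B. Seeded 60,000 cells/well and kept overnight in antibiotic-free medium at 37°C/5% CO2. Loaded with 2 µM Fluo-4 AM for 45 min at 37°C in HBSS/HEPES/probenecid buffer, pH 7.4. […] Three independent experiments.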

[9] = system: panel of 68 discrete GPCRs, ion channels, transporters, and enzymes; test: MDS Pharma LeadProfiling Screen radioligand binding panel; details: 10 µM; for VU0152099 with the single exception of GABAA receptors

In the case of Cc1cc(C)c2c(N)c(C(=O)NCc3ccc4c(c3)OCO4)sc2n1 [VU0152099, 3-amino-N-(benzo[d][1,3]dioxol-5-ylmethyl)-4,6-dimethylthieno[2,3-b]pyridine carboxamide], the “agonist activity, compound alone” value ([1]; data not shown) is reported as “no agonist activity at any receptor studied”, the “allosteric potentiator activity at the other GPCR subtypes” value ([1]; full agonist CRCs) is reported as “had no allosteric potentiator activity at any of the other GPCR subtypes tested” and the “shift in the ACh CRC at M1” value [2] is reported as “No shift in the ACh CRC was observed”. For the same molecule, the “displacement of flunitrazepam binding” value [3] was 51%, the “log P” value [4] was 3.65 and the “shift in the ACh CRC at M5” value [5] was “No shift in the ACh CRC was observed”. For the same molecule, the “antagonist activity at serotonin 2B receptor” value [6] was “weak antagonist activity at serotonin 2B receptor”, the “leftward shift in the ACh CRC” value ([7]; 10 µM compound) was “≈ 30 fold” and the “maximal response to ACh” value ([7]; in presence of compound) was “approximately 130%”. The “shift in the ACh CRC at M2-Gqi5” value [8] was “No shift in the ACh CRC was observed” and the “displacement of binding, all targets tested” value [9] was “less than 50%”.
